Screening results (PubChem BioAssay)
KCNK9 inh: KCNK9 potassium channel inhibitors, primary screen, HEK293 cells, thallium flux; AID 488922, 2010; hit rate 1.2% among 310,000; B-score at 10 µM; FluxOR thallium flux fluorescence; stronger effect = lower value;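 active = ratio B-score over 3 SD below the library mean, with starting fluorescence within 5 SD of its mean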;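 note: negative B-score means less thallium flux so channel inhibition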
KCNQ1 act: potentiators or activators of KCNQ1 channel, primary screen, cell-based, thallium flux, high-throughput | hit rate 0.35% among 310,000 | AID 2648, 2010 | Potassium voltage-gated channel subfamily KQT member 1 (Homo sapiens), P51787 | CHO-K1 KCNQ1, thallium flux FluxOR fluorescence; stronger effect = higher value | B-score at 10 µM;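 active = fluorescence ratio B-score, a plate-corrected score, at least three library SD, with initial intensity B-score within 5 SD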
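Medium – assay buffer, equal DMSO in all wells · Material – CHO-K1 cell line with stable KCNQ1 potassium channel expression · Signal – kinetic FluxOR thallium fluorescence, 10-s 1-Hz baseline, 110-s post-stimulus read · Compound – single concentration per compound, DMSO matched to controls · Schedule – 37 °C overnight plating, 90-min dark dye load, 20-min compound pretreatment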
KCNQ1 inh: inhibitors of human KCNQ1 channel, primary screen, cell-based, thallium flux, high-throughput. Potassium voltage-gated channel subfamily KQT member 1 (Homo sapiens), P51787. CHO-K1 KCNQ1, FluxOR thallium flux fluorescence; stronger effect = higher value. B-score at 10 µM. hit rate 1.3% among 310,000. AID 2642, 2010;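 active = compounds whose thallium flux B-score, printed positive for inhibition, exceeds three library SD while starting fluorescence stays within three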;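 note: channel opened by potassium depolarization with thallium stimulus after 20 min compound exposure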
hERG rescue: hERG rescue from dofetilide block, primary screen, cell-based, CHO-hERG, FluxOR thallium flux, dofetilide IC70. Voltage-gated inwardly rectifying potassium channel KCNH2 (Homo sapiens), Q12809. dofetilide IC70 present. activation (rescue from dofetilide block), less the hit threshold, % at 10 µM. hit rate 0.51% among 310,000. AID 1511, 2009;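 active = activation above the mean of controls blocked by dofetilide plus 5 SD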;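 note: thallium influx through hERG after potassium depolarization seen as dye fluorescence rise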
KCNK3 inh: human KCNK3 channel inhibitors, primary screen, CHO cells, FluxOR thallium flux, B-score; AID 602410, 2012; FluxOR fluorescence; stronger effect = lower value; Potassium channel subfamily K member 3 (Homo sapiens), O14649; hit rate 0.84% among 340,000; B-score at 10 µM;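 active = B-score under library mean minus 4 SD, starting fluorescence ratio at most library mean plus 5 SD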;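 note: more negative B-score means stronger inhibition of thallium flux through KCNK3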
Kir21 block: inhibitors of mouse Kir2.1 inward-rectifier potassium channel; hit rate 0.85% among 310,000; HEK293-Kir2.1, FluxOR thallium flux fluorescence; stronger effect = lower value; B-score at 10 µM; Inward rectifier potassium channel 2 (Mus musculus), P35561;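 active = fluorescence ratio B-score at or below minus 3 SD of library scores, with starting-brightness B-score within 2 SD, cut at about -4.2 in these data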;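 note: channel flux triggered by added potassium and thallium sulfate stimulus; B-score of peak minus minimum fluorescence over baseline after thallium stimulus; more negative B-score means stronger Kir2.1 block with less thallium influx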
KCNQ1 block val: KCNQ1 potassium channel inhibitors, confirmation, cell-based, Tl flux, duplicate. hit rate 93% among 1,600. KCNQ1 cell line, FluxOR thallium flux fluorescence. AID 588353, 2011. inhibition, % at 10 µM. shares compounds with KCNQ1 inh;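 active = primary screen active, with duplicate mean exceeding buffer control mean plus 3 SD of buffer wells, cut at about 28% in these data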
CHO KCNQ1 ctr: thallium flux effects in parental CHO cells, counter-screen for KCNQ1 inhibitor project, cell-based, Tl flux. fluorescence ratio (Tl flux) at 10 µM. shares compounds with KCNQ1 inh. hit rate 21% among 1,600. parental CHO-K1, FluxOR thallium flux fluorescence ratio; stronger effect = lower value; zero means no signal rise above baseline;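 active = mean of duplicate thallium-flux fluorescence ratios in parental host cells more than 5 SD below the buffer control mean, cut at about 0.38 in these data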;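 note: ratio is peak minus minimum fluorescence divided by baseline fluorescence; actives read low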
KCNQ1 ephys val: KCNQ1 channel inhibitors, confirmation, orthogonal assay, cell-based, automated electrophysiology. shares compounds with KCNQ1 inh. KCNQ1-CHO cells, automated patch clamp current. calls only at 10 µM. hit rate 20% among 490;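 active = KCNQ1 current drop exceeding 3 SD of negative control wells, seen in both duplicate runs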;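 note: steady state current during a 2 s step from -80 to +40 mV; negative values mean current inhibition and positive values mean potentiation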
KCNQ2 spec: KCNQ2 channel inhibition, selectivity assay for KCNQ1 inhibitor project, cell-based | hit rate 71% among 1,600 | AID 651746, 2012 | KCNQ2 cells, FluxOR thallium flux fluorescence | inhibition, % at 10 µM | shares compounds with KCNQ1 inh;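 active = mean percent inhibition of the KCNQ2 thallium signal more than 5 SD above the buffer-only control wells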;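 note: KCNQ2 expressed in CHO cells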
Target sequence (O88943 whole entry, looked up): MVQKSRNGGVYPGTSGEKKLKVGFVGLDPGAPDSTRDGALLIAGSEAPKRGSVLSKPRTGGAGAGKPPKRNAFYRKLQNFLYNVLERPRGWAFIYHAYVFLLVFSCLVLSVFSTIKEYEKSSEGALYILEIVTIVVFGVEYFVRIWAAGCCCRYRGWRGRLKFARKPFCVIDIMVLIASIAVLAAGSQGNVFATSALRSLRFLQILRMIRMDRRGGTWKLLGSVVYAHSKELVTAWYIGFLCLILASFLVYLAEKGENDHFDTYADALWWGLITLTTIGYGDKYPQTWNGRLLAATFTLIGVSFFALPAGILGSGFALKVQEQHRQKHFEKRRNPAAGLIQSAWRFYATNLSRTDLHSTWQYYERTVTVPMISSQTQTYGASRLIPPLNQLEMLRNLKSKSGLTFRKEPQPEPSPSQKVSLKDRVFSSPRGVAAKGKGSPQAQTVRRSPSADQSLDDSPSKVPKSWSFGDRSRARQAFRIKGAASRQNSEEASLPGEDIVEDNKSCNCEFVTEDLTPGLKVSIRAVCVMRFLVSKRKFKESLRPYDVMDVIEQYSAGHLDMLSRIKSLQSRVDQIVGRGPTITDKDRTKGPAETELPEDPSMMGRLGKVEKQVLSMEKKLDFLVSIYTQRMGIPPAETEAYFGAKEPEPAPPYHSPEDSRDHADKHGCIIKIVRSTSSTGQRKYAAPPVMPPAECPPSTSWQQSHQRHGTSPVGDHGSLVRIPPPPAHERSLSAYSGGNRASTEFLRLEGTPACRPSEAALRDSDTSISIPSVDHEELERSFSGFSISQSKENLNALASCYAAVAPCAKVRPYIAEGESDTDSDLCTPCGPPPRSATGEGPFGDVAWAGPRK
KCNQ1 KCNE1 spec: KCNQ1/KCNE1 channel inhibition, selectivity assay for KCNQ1 inhibitor project, CHO-K1 cells, thallium flux, FluxOR | inhibition, % at 10 µM | hit rate 77% among 1,600 | shares compounds with KCNQ1 inh | FluxOR thallium flux fluorescence;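 active = mean percent inhibition of duplicate wells above the buffer-only control mean plus 3 SD of those controls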
Of the large screens only hits and unclear results are named; the others gave an inactive call (follow-up assays come after a bar, where shown). Most compounds without a hit are left out; they make up all but 3.8% or so of the library.

Clc1ccc2[nH]c3c(NCC4CCCO4)ncnc3c2c1 (configuration not stated)	KCNQ1 inh 8 (no result: KCNK3 inh) | KCNQ1 block val 106.0 | CHO KCNQ1 ctr inactive | KCNQ1 ephys val active | KCNQ2 spec 89.7% | KCNQ1 KCNE1 spec inactive
O=C(Nc1nc2c(s1)COc1ccccc1-2)c1cccs1	KCNQ1 inh 7 | KCNQ1 block val 44.0 | CHO KCNQ1 ctr inactive | KCNQ2 spec 102.0% | KCNQ1 KCNE1 spec 63.5%
Oc1ccccc1-c1nc(NC2CCCC2)c2ccccc2n1	none
FC(F)(F)Sc1ccc(NC(=S)NCc2ccccc2)cc1	KCNQ1 inh 7 | KCNQ1 block val 78 | CHO KCNQ1 ctr inactive | KCNQ2 spec inactive | KCNQ1 KCNE1 spec inactive
Clc1cccc(-c2cc3nc4c(c(N5CCOCC5)n3n2)CCCC4)c1	KCNQ1 inh 6, KCNK3 inh -9.1 | KCNQ1 block val 101 | CHO KCNQ1 ctr inactive | KCNQ2 spec 78% | KCNQ1 KCNE1 spec 117%
C=C(C)COC(=O)C1CC2OC2CC1C(=O)OCC(=C)C (configuration not stated)	none (no result: KCNK9 inh, KCNQ1 act, KCNQ1 inh, hERG rescue, Kir21 block)
CN(C)CCCN(C(=O)c1ccc2c(c1)CCCC2)c1nc2cc3c(cc2s1)OCO3	KCNQ1 inh 7 | KCNQ1 block val 48.0 | CHO KCNQ1 ctr inactive | KCNQ2 spec 76.0% | KCNQ1 KCNE1 spec 35.5%
CCN(CC)C(=O)CN1C(=O)C2(OCC(C)(C)CO2)c2ccccc21	none (no result: KCNK9 inh, KCNQ1 act, KCNQ1 inh, hERG rescue, Kir21 block)
COc1ccc(OC)c(C(=O)NC(CC(N)=O)c2ccc(N3CCN(c4ccccc4)CC3)c([N+](=O)[O-])c2)c1 (configuration not stated)	none
C=CCn1c(SCC(=O)N(CCOC)c2c(N)n(CCCC)c(=O)[nH]c2=O)nnc1-c1ccc(Cl)cc1	none
Cc1c[n+](CC(=O)c2ccccc2)cs1	none
Cc1sc2c(c1C)CN(CCN1CCOCC1)CN2C(=O)c1ccccc1	KCNQ1 inh 6 | KCNQ1 block val inactive | CHO KCNQ1 ctr inactive | KCNQ2 spec inactive | KCNQ1 KCNE1 spec 37%
CCCn1c(=O)c(C(=O)NCc2ccncc2)c(O)c2ccccc21	none
CCCCCn1c(CN2CCN(c3cccc(Cl)c3)CC2)nc2c1c(=O)n(C)c(=O)n2C	none
COc1ccc(S(=O)(=O)N2CCOCC2)cc1NC(=O)CN1CCN(C)CC1	none
Cc1cc(C(=O)N/N=C/C(Cl)=C/c2ccccc2)c(C)o1	none
COc1ccccc1NC(=O)C(Sc1ccccc1)c1ccccc1 (configuration not stated)	KCNQ1 inh 10 | KCNQ1 block val 83.5 | CHO KCNQ1 ctr inactive | KCNQ2 spec 112.3% | KCNQ1 KCNE1 spec 88.5%
Cc1nc(-c2ccc(S(=O)(=O)Oc3ccccc3Cl)s2)cs1	none
Cc1cccc(-c2c3c(=O)n(C)c(=O)n(C)c3cn2-c2ccc(O)cc2)c1	KCNQ1 inh 6 | KCNQ1 block val 76.0 | CHO KCNQ1 ctr inactive | KCNQ2 spec inactive | KCNQ1 KCNE1 spec 95.5%
COc1ccc(-c2nc3cc(C)ccn3c2NCc2ccc3c(c2)OCO3)cc1	KCNQ1 inh 7 | KCNQ1 block val 98 | CHO KCNQ1 ctr inactive | KCNQ1 ephys val inactive | KCNQ2 spec 89% | KCNQ1 KCNE1 spec 136%
O=C(COc1ncnc2sccc12)NC1CCCCC1	none (no result: KCNK9 inh, KCNQ1 act, KCNQ1 inh, hERG rescue, Kir21 block)
CC1CCN(S(=O)(=O)c2nnc(NC(=O)c3cccc(Cl)c3)s2)CC1	KCNQ1 inh 9 | KCNQ1 block val 32 | CHO KCNQ1 ctr inactive | KCNQ2 spec inactive | KCNQ1 KCNE1 spec inactive
COCCCNC(=O)C[C@H]1C[C@H](C(=O)N2CCCCC2)[C@@]2(CCc3ccccc3)c3[nH]c4cc(CCC(=O)N(C)C)ccc4c3CCN2C1=O	none (no result: KCNK9 inh, KCNQ1 act, KCNQ1 inh, hERG rescue, Kir21 block)
Cc1sc2ncnc(N3CCC(C(=O)Nc4ccccc4C(C)(C)C)CC3)c2c1C	none
C[C@@H]1CC[C@@]23COC(=O)C2=CCC[C@@H]3[C@@]1(C)CC/C(=C/CO)CO	none (no result: KCNK9 inh, KCNQ1 act, KCNQ1 inh, hERG rescue, Kir21 block)
Cc1c2c(nc3ccccc13)CC(C)(C)CC2=O	none
Cc1cc(OCC(=O)Nc2ccncc2)ccc1Br	KCNQ1 inh 13 | KCNQ1 block val 72 | CHO KCNQ1 ctr inactive | KCNQ2 spec inactive | KCNQ1 KCNE1 spec inactive
CCOC(=O)C1CCCN(S(=O)(=O)c2cc3c4c(c2)CCC(=O)N4CCC3)C1 (configuration not stated)	none
CC(C)(C)c1cc(NCc2ccccn2)n2ncc(-c3ccccc3)c2n1	KCNQ1 inh 7 | KCNQ1 block val 72 | CHO KCNQ1 ctr inactive | KCNQ2 spec inactive | KCNQ1 KCNE1 spec 61%
COCC1CCCCN1C(=O)c1cc(COc2ccc3ncccc3c2)on1 (configuration not stated)	none
CCN(CC)c1ccc(C=Nc2ccc(OC)c(S(=O)(=O)N3CCOCC3)c2)c(O)c1	none (no result: KCNK9 inh, KCNQ1 act, KCNQ1 inh, hERG rescue, Kir21 block)
O=C(O)c1cccc(-n2sc3ccccc3c2=O)c1	none (no result: KCNK9 inh, KCNQ1 act, KCNQ1 inh, hERG rescue, Kir21 block)
Cc1ccc(CNCC(O)(c2ccccc2)c2ccc(Cl)cc2)cc1 (configuration not stated)	KCNQ1 inh 6 | KCNQ1 block val 116.0 | CHO KCNQ1 ctr inactive | KCNQ1 ephys val inactive | KCNQ2 spec 92.3% | KCNQ1 KCNE1 spec 42.0%
